# Measured values published in ChEMBL document CHEMBL1138555, “N-acylated and N,N'-diacylated imidazolidine-2-thione derivatives and N,N'-diacylated tetrahydropyrimidine-2(1H)-thione analogues: synthesis and antiproliferative activity” (Eur J Med Chem, 2009).
# How the values were obtained:
# MT4 = assay: Antiproliferative activity against human MT4 cells assessed as reduction of growth by MTT assay; assay type: functional, cell-based
# Summary of the method: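 MT-4 lymphoblastoid T cells (ATCC) in RPMI 1640 with 10% FCS, penicillin/streptomycin, checked for mycoplasma. 1 × 10⁴ mock-infected cells per well with serial dilutions from a 100 mM DMSO stock. Incubated 4 days at 37 °C, viable cells counted by MTT. IC50 versus untreated controls by linear regression. Mean of three separate experiments.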
# SNB-19 = assay: Growth inhibition of human SNB19 cells after 48 hrs by sulforhodamine B assay; assay type: functional; conditions: SNB-19, 48 h
# Summary of the method: (§1)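 NCI in vitro panel screen. Compounds tested at five 10-fold dilutions, 10^-4 to 10^-8 M. Cells in 96-well plates were exposed for the last 48 h of a 72 h incubation. Viability/growth was read by sulforhodamine B protein assay. GI50 is the concentration giving 50% growth inhibition. Values beyond the tested range are reported as greater or less than the maximum or minimum concentration.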
# IGROV-1 = assay: Growth inhibition of human IGROV1 cells after 48 hrs by sulforhodamine B assay; assay type: functional; conditions: IGROV-1, 48 h
# Summary of the method: (§2)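 NCI screen panel. Five 10-fold concentrations from 10^-4 to 10^-8 M. Exposure for the last 48 h of a 72 h incubation. Growth estimated by sulforhodamine B protein assay. GI50 is the concentration giving 50% growth inhibition. Where that level was not reached or was exceeded, the value is given as above or below the highest or lowest concentration tested.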
# BT-549 = assay: Growth inhibition of human BT549 cells after 48 hrs by sulforhodamine B assay; assay type: functional; conditions: BT-549, 48 h; summary of the method: as §2
# RXF 393 = assay: Growth inhibition of human RXF393 cells after 48 hrs by sulforhodamine B assay; assay type: functional; conditions: RXF 393, 48 h; summary of the method: as §2
# TK-10 = assay: Growth inhibition of human TK10 cells after 48 hrs by sulforhodamine B assay; assay type: functional; conditions: TK-10, 48 h; summary of the method: as §1
# HCT-116 = assay: Growth inhibition of human HCT116 cells after 48 hrs by sulforhodamine B assay; assay type: functional; conditions: HCT-116, 48 h; summary of the method: as §2
# UACC-257 = assay: Growth inhibition of human UACC257 cells after 48 hrs by sulforhodamine B assay; assay type: functional; conditions: UACC-257, 48 h; summary of the method: as §1
# SK-MEL-5 = assay: Growth inhibition of human SK-MEL-5 cells after 48 hrs by sulforhodamine B assay; assay type: functional; conditions: SK-MEL-5, 48 h; summary of the method: as §2
# OVCAR-3 = assay: Growth inhibition of human OVCAR-3 cells after 48 hrs by sulforhodamine B assay; assay type: functional; conditions: OVCAR-3, 48 h; summary of the method: as §2
# UACC-62 = assay: Growth inhibition of human UACC62 cells after 48 hrs by sulforhodamine B assay; assay type: functional; conditions: UACC-62, 48 h; summary of the method: as §1
# [1] = Growth inhibition of human […] cells after 48 hrs by sulforhodamine B assay; assay type: functional; summary of the method: as §2
# NCI-H322M = assay: Growth inhibition of human NCI-H322M cells after 48 hrs by sulforhodamine B assay; assay type: functional; summary of the method: as §2
# MOLT-4 = assay: Growth inhibition of human MOLT4 cells after 48 hrs by sulforhodamine B assay; assay type: functional; conditions: MOLT-4, 48 h; summary of the method: as §2
# M14 = assay: Growth inhibition of human M14 cells after 48 hrs by sulforhodamine B assay; assay type: functional; conditions: M14, 48 h; summary of the method: as §2
# NCI-H23 = assay: Growth inhibition of human NCI-H23 cells after 48 hrs by sulforhodamine B assay; assay type: functional; conditions: NCI-H23, 48 h; summary of the method: as §2
# LOX IMVI = assay: Growth inhibition of human LOXIMVI cells after 48 hrs by sulforhodamine B assay; assay type: functional; summary of the method: as §2
# ACHN = assay: Growth inhibition of human ACHN cells after 48 hrs by sulforhodamine B assay; assay type: functional; summary of the method: as §2
# MDA-MB-231 = assay: Growth inhibition of human MDA-MB-231 cells after 48 hrs by sulforhodamine B assay; assay type: functional; conditions: MDA-MB-231, 48 h; summary of the method: as §2
# SNB-75 = assay: Growth inhibition of human SNB75 cells after 48 hrs by sulforhodamine B assay; assay type: functional; conditions: SNB-75, 48 h; summary of the method: as §1
# A549 = assay: Growth inhibition of human A549 cells after 48 hrs by sulforhodamine B assay; assay type: functional; conditions: A549, 48 h; summary of the method: as §2
# OVCAR-8 = assay: Growth inhibition of human OVCAR8 cells after 48 hrs by sulforhodamine B assay; assay type: functional; conditions: OVCAR-8, 48 h; summary of the method: as §2
# Malme-3M = assay: Growth inhibition of human MALME-3M cells after 48 hrs by sulforhodamine B assay; assay type: functional; summary of the method: as §2
# HT-29 = assay: Growth inhibition of human HT-29 cells after 48 hrs by sulforhodamine B assay; assay type: functional; conditions: HT-29, 48 h; summary of the method: as §2
# SK-MEL-28 = assay: Growth inhibition of human SK-MEL-28 cells after 48 hrs by sulforhodamine B assay; assay type: functional; conditions: SK-MEL-28, 48 h; summary of the method: as §2
# SW-620 = assay: Growth inhibition of human SW620 cells after 48 hrs by sulforhodamine B assay; assay type: functional; conditions: SW-620, 48 h; summary of the method: as §1
# HL-60(TB) = assay: Growth inhibition of human HL-60(TB) cells after 48 hrs by sulforhodamine B assay; assay type: functional; conditions: HL-60, 48 h
# Summary of the method: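 NCI 60-cell-line screen protocol: cells exposed to compound at five 10-fold dilutions from 10^-4 to 10^-8 M for the last 48 h of a 72 h incubation. Sulforhodamine B protein assay estimated viability/growth. GI50 (50% growth inhibition) derived; where not reached or exceeded, reported as greater or less than the highest or lowest concentration tested.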
# HOP-62 = assay: Growth inhibition of human HOP62 cells after 48 hrs by sulforhodamine B assay; assay type: functional; conditions: HOP-62, 48 h; summary of the method: as §2
# U-251 = assay: Growth inhibition of human U251 cells after 48 hrs by sulforhodamine B assay; assay type: functional; conditions: U-251, 48 h; summary of the method: as §1
# NCI/ADR-RES = assay: Growth inhibition of human NCI/ADR-RES cells after 48 hrs by sulforhodamine B assay; assay type: functional; summary of the method: as §2
# CAKI-1 = assay: Growth inhibition of human Caki1 cells after 48 hrs by sulforhodamine B assay; assay type: functional; conditions: CAKI-1, 48 h; summary of the method: as §2
# NCI-H460 = assay: Growth inhibition of human NCI-H460 cells after 48 hrs by sulforhodamine B assay; assay type: functional; conditions: NCI-H460, 48 h; summary of the method: as §2
# SF-268 = assay: Growth inhibition of human SF268 cells after 48 hrs by sulforhodamine B assay; assay type: functional; conditions: SF-268, 48 h; summary of the method: as §2
# SN12C = assay: Growth inhibition of human SN12C cells after 48 hrs by sulforhodamine B assay; assay type: functional; summary of the method: as §1
# OVCAR-4 = assay: Growth inhibition of human OVCAR4 cells after 48 hrs by sulforhodamine B assay; assay type: functional; conditions: OVCAR-4, 48 h; summary of the method: as §2
# KM12 = assay: Growth inhibition of human KM12 cells after 48 hrs by sulforhodamine B assay; assay type: functional; conditions: KM12, 48 h; summary of the method: as §2
# SK-MEL-2 = assay: Growth inhibition of human SK-MEL-2 cells after 48 hrs by sulforhodamine B assay; assay type: functional; conditions: SK-MEL-2, 48 h; summary of the method: as §2
# PC-3 = assay: Growth inhibition of human PC3 cells after 48 hrs by sulforhodamine B assay; assay type: functional; conditions: PC-3, 48 h; summary of the method: as §2
# UO-31 = assay: Growth inhibition of human UO31 cells after 48 hrs by sulforhodamine B assay; assay type: functional; conditions: UO-31, 48 h; summary of the method: as §1
# SK-OV-3 = assay: Growth inhibition of human SKOV3 cells after 48 hrs by sulforhodamine B assay; assay type: functional; conditions: SK-OV-3, 48 h; summary of the method: as §2
# 786-0 = assay: Growth inhibition of human 786-0 cells after 48 hrs by sulforhodamine B assay; assay type: functional; conditions: 786-0, 48 h; summary of the method: as §2
# SF-295 = assay: Growth inhibition of human SF295 cells after 48 hrs by sulforhodamine B assay; assay type: functional; conditions: SF-295, 48 h; summary of the method: as §2
# EKVX = assay: Growth inhibition of human EKVX cells after 48 hrs by sulforhodamine B assay; assay type: functional; summary of the method: as §2
# HCT-15 = assay: Growth inhibition of human HCT15 cells after 48 hrs by sulforhodamine B assay; assay type: functional; conditions: HCT-15, 48 h; summary of the method: as §2
# COLO 205 = assay: Growth inhibition of human COLO205 cells after 48 hrs by sulforhodamine B assay; assay type: functional; conditions: COLO 205, 48 h; summary of the method: as §2
# HOP-92 = assay: Growth inhibition of human HOP92 cells after 48 hrs by sulforhodamine B assay; assay type: functional; conditions: HOP-92, 48 h; summary of the method: as §2
# MDA-MB-435 = assay: Growth inhibition of human MDA-MB-435 cells after 48 hrs by sulforhodamine B assay; assay type: functional; conditions: MDA-MB-435, 48 h; summary of the method: as §2
# K562 = assay: Growth inhibition of human K562 cells after 48 hrs by sulforhodamine B assay; assay type: functional; conditions: K562, 48 h; summary of the method: as §2
# T47D = assay: Growth inhibition of human T47D cells after 48 hrs by sulforhodamine B assay; assay type: functional; summary of the method: as §1
compound,measurement,setting,value
CC(=O)/C(=C/N1CCN(C(=O)c2ccco2)C1=O)C(=O)c1ccccc1,IC50,MT4,> 100 µM
COc1ccc(C(=O)N2CCN(C(=O)c3ccc(OC)cc3)C2=S)cc1,IC50,MT4,> 100 µM
Cc1ccc(C(=O)N2CCCN(C(=O)c3ccc(C)cc3)C2=S)cc1,IC50,MT4,> 100 µM
N#CC(C#N)=CN1CCN(C(=O)c2ccco2)C1=O,IC50,MT4,> 100 µM
O=C(c1cc(Cl)cc(Cl)c1)N1CCCN(C(=O)c2cc(Cl)cc(Cl)c2)C1=S,IC50,MT4,30 µM
O=C(c1cccs1)N1CCCN(C(=O)c2cccs2)C1=S,IC50,MT4,> 100 µM
CCOC(=O)/C(=C/N1CCN(C(=O)c2ccco2)C1=O)C(=O)c1ccccc1,IC50,MT4,43 µM
CC(C)(C)c1ccc(C(=O)N2CCN(C(=O)c3ccc(C(C)(C)C)cc3)C2=S)cc1,IC50,MT4,> 100 µM
O=C(c1ccc(Cl)c([N+](=O)[O-])c1)N1CCN(C(=O)c2ccc(Cl)c([N+](=O)[O-])c2)C1=S,IC50,MT4,11 µM
CC(C)(C)C(=O)N1CCN(C=O)C1=S,IC50,MT4,43 µM
Cc1ccccc1C(=O)N1CCN(C(=O)c2ccccc2C)C1=S,IC50,MT4,> 100 µM
O=C(c1ccccc1)N1CCCN(C(=O)c2ccccc2)C1=S,IC50,MT4,> 100 µM
O=C(c1ccc(Cl)cc1Cl)N1CCCN(C(=O)c2ccc(Cl)cc2Cl)C1=S,IC50,MT4,> 100 µM
COC(=O)/C(=C\N1CCN(C(=O)c2ccco2)C1=S)C(C)=O,GI50,SNB-19,41.7 µM
same,GI50,IGROV-1,10.4 µM
same,GI50,BT-549,3.5 µM
same,GI50,RXF 393,4.4 µM
same,GI50,TK-10,3.5 µM
same,GI50,HCT-116,7.4 µM
same,GI50,UACC-257,17.2 µM
same,GI50,SK-MEL-5,5.3 µM
same,GI50,OVCAR-3,2700 nM
same,GI50,UACC-62,11.5 µM
same,GI50,[1],5.5 µM
same,GI50,NCI-H322M,12.4 µM
same,GI50,MOLT-4,20.8 µM
same,GI50,M14,10.7 µM
same,GI50,NCI-H23,12.2 µM
same,GI50,LOX IMVI,1600 nM
same,GI50,ACHN,4.1 µM
same,GI50,MDA-MB-231,9 µM
same,GI50,SNB-75,21 µM
same,GI50,A549,19.3 µM
same,GI50,OVCAR-8,27.8 µM
same,GI50,Malme-3M,5.6 µM
same,GI50,HT-29,15.8 µM
same,GI50,SK-MEL-28,9.1 µM
same,GI50,SW-620,3.9 µM
same,GI50,HL-60(TB),7.5 µM
same,GI50,HOP-62,20.6 µM
same,GI50,U-251,5.5 µM
same,GI50,NCI/ADR-RES,22.2 µM
same,GI50,CAKI-1,2800 nM
same,IC50,MT4,7 µM
same,GI50,NCI-H460,2300 nM
same,GI50,SF-268,5.8 µM
same,GI50,SN12C,5.9 µM
same,GI50,OVCAR-4,17.4 µM
same,GI50,KM12,3000 nM
same,GI50,SK-MEL-2,15.2 µM
same,GI50,PC-3,18.1 µM
same,GI50,UO-31,13.5 µM
same,GI50,SK-OV-3,31.3 µM
same,GI50,786-0,11.2 µM
same,GI50,SF-295,18.6 µM
same,GI50,EKVX,2600 nM
same,GI50,HCT-15,2200 nM
same,GI50,COLO 205,12.6 µM
same,GI50,HOP-92,20.8 µM
same,GI50,MDA-MB-435,4.5 µM
same,GI50,K562,10.2 µM
same,GI50,T47D,6 µM
O=C(c1ccccc1Cl)N1CCN(C(=O)c2ccccc2Cl)C1=S,IC50,MT4,54 µM
O=C(c1ccccc1Cl)N1CCCN(C(=O)c2ccccc2Cl)C1=S,IC50,MT4,> 100 µM
